Results as given in ChEMBL document CHEMBL1275592, “AmpN-AmpG operon is essential for expression of L1 and L2 beta-lactamases in Stenotrophomonas maltophilia” (2010).
In brackets after ≈: the same amount, converted by molar mass.

How the values were obtained:
[1] = test system: Stenotrophomonas maltophilia; assay: Antimicrobial activity against Stenotrophomonas maltophilia KJN2 harboring pRK-NG plasmid and ampN with xylE-Gmomega cassette insertion by Etest; type: functional
Outline: (§1)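 Imipenem and meropenem MICs were read from Etest strips, following the manufacturer's instructions.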

[2] = test system: Stenotrophomonas maltophilia; assay: Antimicrobial activity against Stenotrophomonas maltophilia KJ by Etest; type: functional; outline: as §1
[3] = test system: Stenotrophomonas maltophilia; assay: Antimicrobial activity against Stenotrophomonas maltophilia KJN1 harboring ampN with xylE-Gmomega cassette insertion by Etest; type: functional; outline: as §1
[4] = test system: Stenotrophomonas maltophilia; assay: Antimicrobial activity against ampN deficient Stenotrophomonas maltophilia KJ by Etest; type: functional; outline: as §1
[5] = test system: Stenotrophomonas maltophilia; assay: Antimicrobial activity against ampN deficient Stenotrophomonas maltophilia KJ harboring ampG with xylE-Gmomega cassette insertion by Etest; type: functional; outline: as §1
[6] = test system: Stenotrophomonas maltophilia; assay: Antimicrobial activity against Stenotrophomonas maltophilia KJG harboring ampG with xylE-Gmomega cassette insertion by Etest; type: functional; outline: as §1
[7] = test system: Stenotrophomonas maltophilia; assay: Antimicrobial activity against Stenotrophomonas maltophilia KJN2 harboring pRK415 plasmid and ampN with xylE-Gmomega cassette insertion by Etest; type: functional; outline: as §1
[8] = test system: Stenotrophomonas maltophilia; assay: Antimicrobial activity against Stenotrophomonas maltophilia KJN2 harboring pRK-EcG plasmid and ampN with xylE-Gmomega cassette insertion by Etest; type: functional; outline: as §1
[9] = test system: Stenotrophomonas maltophilia; assay: Antimicrobial activity against Stenotrophomonas maltophilia KJN2 harboring pRK-G plasmid and ampN with xylE-Gmomega cassette insertion by Etest; type: functional; outline: as §1
[10] = test system: Stenotrophomonas maltophilia; assay: Antimicrobial activity against Stenotrophomonas maltophilia KJN2 harboring ampN with xylE-Gmomega cassette insertion by Etest; type: functional; outline: as §1
[11] = test system: Stenotrophomonas maltophilia; assay: Antimicrobial activity against Stenotrophomonas maltophilia KJG harboring ampG with xylE-Gmomega cassette insertion by agar dilution method; type: functional
Outline: (§2)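 MICs were determined in triplicate by standard 2-fold serial agar dilution, following CLSI guidelines.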

[12] = test system: Stenotrophomonas maltophilia; assay: Antimicrobial activity against Stenotrophomonas maltophilia KJN2 harboring pRK-NG plasmid and ampN with xylE-Gmomega cassette insertion by agar dilution method; type: functional; outline: as §2
[13] = test system: Stenotrophomonas maltophilia; assay: Antimicrobial activity against Stenotrophomonas maltophilia KJN2 harboring pRK415 plasmid and ampN with xylE-Gmomega cassette insertion by agar dilution method; type: functional; outline: as §2
[14] = test system: Stenotrophomonas maltophilia; assay: Induction of beta-lactamase activity in Stenotrophomonas maltophilia KJG harboring ampG with xylE-Gmomega cassette insertion at 20 ug/ml
Outline: (§3)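 Cells were induced with cefuroxime at 20 μg/ml. β-Lactamase activity was measured as nitrocefin hydrolysis at 486 nm, using ε 20,500 M−1 cm−1. Specific activity is nmol nitrocefin hydrolysed/min/mg protein. Protein was measured by dye-binding assay against a BSA standard. Basal and induced activities are both reported.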

[15] = test system: Stenotrophomonas maltophilia; assay: Induction of beta lactamase activity in Stenotrophomonas maltophilia KJN2 harboring pRK-G and ampN with xylE-Gmomega cassette insertion at 20 ug/ml; outline: as §3
[16] = test system: Stenotrophomonas maltophilia; assay: Antimicrobial activity against Stenotrophomonas maltophilia KJN2 harboring pRK-EcG plasmid and ampN with xylE-Gmomega cassette insertion by agar dilution method; type: functional; outline: as §2
[17] = test system: Stenotrophomonas maltophilia; assay: Induction of beta lactamase activity in Stenotrophomonas maltophilia KJN2 harboring pRK415 and ampN with xylE-Gmomega cassette insertion at 20 ug/ml; outline: as §3
[18] = test system: Stenotrophomonas maltophilia; assay: Induction of beta-lactamase activity in Stenotrophomonas maltophilia KJ harboring pRK415 plasmid at 20 ug/ml; outline: as §3
[19] = target: T1, Catechol 2,3-dioxygenase (Stenotrophomonas maltophilia) (UniProt A7LB47); assay: Induction of catechol 2,3-dioxygenase activity in Stenotrophomonas maltophilia KJN1 harboring ampN with xylE-Gmomega cassette insertion at 20 ug/ml
T1 sequence (whole entry): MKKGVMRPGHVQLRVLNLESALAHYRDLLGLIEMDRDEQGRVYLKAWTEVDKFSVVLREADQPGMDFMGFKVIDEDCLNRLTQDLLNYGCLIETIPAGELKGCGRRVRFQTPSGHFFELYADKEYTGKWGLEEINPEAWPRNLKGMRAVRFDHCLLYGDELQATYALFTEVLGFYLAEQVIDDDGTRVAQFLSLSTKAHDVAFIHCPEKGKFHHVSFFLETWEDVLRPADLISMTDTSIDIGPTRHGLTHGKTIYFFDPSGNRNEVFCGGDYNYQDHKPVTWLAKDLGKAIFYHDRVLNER
Outline: (§4)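 C23O (xylE product) activity assayed in intact cells, with cefuroxime 20 μg/ml as inducer. Rate calculated with extinction coefficient 44,000 M−1 cm−1. One unit (Uc) converts 1 nmol substrate/min. Specific activity given as Uc/OD450. Plasmids were introduced into S. maltophilia by conjugation and confirmed by colony PCR.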

[20] = target: T1, Catechol 2,3-dioxygenase (Stenotrophomonas maltophilia); assay: Induction of catechol 2,3-dioxygenase activity in ampN deficient Stenotrophomonas maltophilia KJ harboring pRK-G and ampG gene with xylE-Gmomega cassette insertion at 20 ug/ml; outline: as §4
[21] = test system: Stenotrophomonas maltophilia; assay: Induction of beta-lactamase activity in Stenotrophomonas maltophilia KJ at 20 ug/ml
Outline: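 Cefuroxime 20 μg/ml added as inducer. β-lactamase activity read by nitrocefin hydrolysis at 486 nm (ε 20,500 M−1 cm−1). Specific activity given as nmol nitrocefin hydrolyzed/min/mg protein. Protein measured by Bio-Rad assay against a BSA standard. L1 versus L2 split by the modified nitrocefin-EDTA method.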

[22] = test system: Stenotrophomonas maltophilia; assay: Antimicrobial activity against ampN deficient Stenotrophomonas maltophilia KJ by agar dilution method; type: functional; outline: as §2
[23] = test system: Stenotrophomonas maltophilia; assay: Antimicrobial activity against Stenotrophomonas maltophilia KJN2 harboring ampN with xylE-Gmomega cassette insertion by agar dilution method; type: functional; outline: as §2
[24] = test system: Stenotrophomonas maltophilia; assay: Induction of beta-lactamase activity in Stenotrophomonas maltophilia KJN1 harboring ampN with xylE-Gmomega cassette insertion at 20 ug/ml; outline: as §3
[25] = target: T1, Catechol 2,3-dioxygenase (Stenotrophomonas maltophilia); assay: Induction of catechol 2,3-dioxygenase activity in Stenotrophomonas maltophilia KJ harboring pRKF3 plasmid at 20 ug/ml; outline: as §4
[26] = target: T1, Catechol 2,3-dioxygenase (Stenotrophomonas maltophilia); assay: Induction of catechol 2,3-dioxygenase activity in Stenotrophomonas maltophilia KJ harboring pRKF1 plasmid at 20 ug/ml; outline: as §4
[27] = test system: Stenotrophomonas maltophilia; assay: Antimicrobial activity against Stenotrophomonas maltophilia KJ by agar dilution method; type: functional; outline: as §2
[28] = test system: Stenotrophomonas maltophilia; assay: Antimicrobial activity against Stenotrophomonas maltophilia KJN2 harboring pRK-G plasmid and ampN with xylE-Gmomega cassette insertion by agar dilution method; type: functional; outline: as §2
[29] = target: T1, Catechol 2,3-dioxygenase (Stenotrophomonas maltophilia); assay: Induction of catechol 2,3-dioxygenase activity in Stenotrophomonas maltophilia KJ harboring pRK415 plasmid at 20 ug/ml; outline: as §4
[30] = test system: Stenotrophomonas maltophilia; assay: Induction of beta-lactamase activity in ampN deficient Stenotrophomonas maltophilia KJ at 20 ug/ml; outline: as §3
[31] = test system: Stenotrophomonas maltophilia; assay: Antimicrobial activity against ampN deficient Stenotrophomonas maltophilia KJ harboring ampG with xylE-Gmomega cassette insertion by agar dilution method; type: functional; outline: as §2
[32] = target: T1, Catechol 2,3-dioxygenase (Stenotrophomonas maltophilia); assay: Induction of catechol 2,3-dioxygenase activity in Stenotrophomonas maltophilia KJN2 harboring ampN with xylE-Gmomega cassette insertion at 20 ug/ml; outline: as §4
[33] = target: T1, Catechol 2,3-dioxygenase (Stenotrophomonas maltophilia); assay: Induction of catechol 2,3-dioxygenase activity in Stenotrophomonas maltophilia KJ harboring pRKF5 plasmid at 20 ug/ml; outline: as §4
[34] = test system: Stenotrophomonas maltophilia; assay: Induction of beta-lactamase activity in Stenotrophomonas maltophilia KJ harboring pRK-NG plasmid at 20 ug/ml; outline: as §3
[35] = test system: Stenotrophomonas maltophilia; assay: Induction of beta-lactamase activity in Stenotrophomonas maltophilia KJN2 harboring ampN with xylE-Gmomega cassette insertion at 20 ug/ml; outline: as §3
[36] = target: T1, Catechol 2,3-dioxygenase (Stenotrophomonas maltophilia); assay: Induction of catechol 2,3-dioxygenase activity in Stenotrophomonas maltophilia KJ harboring pRKF4 plasmid at 20 ug/ml; outline: as §4
[37] = target: T1, Catechol 2,3-dioxygenase (Stenotrophomonas maltophilia); assay: Induction of catechol 2,3-dioxygenase activity in Stenotrophomonas maltophilia KJ harboring pRKF2 plasmid at 20 ug/ml; outline: as §4
[38] = target: T1, Catechol 2,3-dioxygenase (Stenotrophomonas maltophilia); assay: Induction of catechol 2,3-dioxygenase activity in ampN deficient Stenotrophomonas maltophilia KJ harboring pRK-NG and ampG gene with xylE-Gmomega cassette insertion at 20 ug/ml; outline: as §4
[39] = target: T1, Catechol 2,3-dioxygenase (Stenotrophomonas maltophilia); assay: Induction of catechol 2,3-dioxygenase activity in Stenotrophomonas maltophilia KJG harboring ampG with xylE-Gmomega cassette insertion at 20 ug/ml; outline: as §4
[40] = test system: Stenotrophomonas maltophilia; assay: Induction of beta-lactamase activity in ampN deficient Stenotrophomonas maltophilia KJ harboring ampG gene with xylE-Gmomega cassette insertion at 20 ug/ml; outline: as §3
[41] = test system: Stenotrophomonas maltophilia; assay: Induction of beta lactamase activity in Stenotrophomonas maltophilia KJN2 harboring pRK-NG and ampN with xylE-Gmomega cassette insertion at 20 ug/ml; outline: as §3
[42] = target: T1, Catechol 2,3-dioxygenase (Stenotrophomonas maltophilia); assay: Induction of catechol 2,3-dioxygenase activity in ampN deficient Stenotrophomonas maltophilia KJ harboring pRK-N and ampG gene with xylE-Gmomega cassette insertion at 20 ug/ml; outline: as §4
[43] = test system: Stenotrophomonas maltophilia; assay: Induction of beta lactamase activity in Stenotrophomonas maltophilia KJN2 harboring pRK-EcG and ampN with xylE-Gmomega cassette insertion at 20 ug/ml; outline: as §3
[44] = target: T1, Catechol 2,3-dioxygenase (Stenotrophomonas maltophilia); assay: Induction of catechol 2,3-dioxygenase activity in ampN deficient Stenotrophomonas maltophilia KJ harboring pRK415 and ampG gene with xylE-Gmomega cassette insertion at 20 ug/ml; outline: as §4
[45] = test system: Stenotrophomonas maltophilia; assay: Antimicrobial activity against Stenotrophomonas maltophilia KJN1 harboring ampN with xylE-Gmomega cassette insertion by agar dilution method; type: functional; outline: as §2
[46] = target: T1, Catechol 2,3-dioxygenase (Stenotrophomonas maltophilia); assay: Induction of catechol 2,3-dioxygenase activity in ampN deficient Stenotrophomonas maltophilia KJ harboring ampG gene with xylE-Gmomega cassette insertion at 20 ug/ml; outline: as §4
[47] = target: T1, Catechol 2,3-dioxygenase (Stenotrophomonas maltophilia); assay: Induction of catechol 2,3-dioxygenase activity in Stenotrophomonas maltophilia KJ harboring pRKF6 plasmid at 20 ug/ml; outline: as §4

SMILES: C[C@@H](O)[C@H]1C(=O)N2C(C(=O)O)=C(S[C@@H]3CN[C@H](C(=O)N(C)C)C3)[C@H](C)[C@H]12 [MEROPENEM]
- MIC [1]: > 32 µg/mL
- MIC [2]: > 32 µg/mL
- MIC [3]: 0.5 µg/mL (≈ 1.3 µM)
- MIC [4]: 0.38 µg/mL (≈ 0.991 µM)
- MIC [5]: 0.38 µg/mL (≈ 0.991 µM)
- MIC [6]: 0.38 µg/mL (≈ 0.991 µM)
- MIC [7]: 0.5 µg/mL (≈ 1.3 µM)
- MIC [8]: > 32 µg/mL
- MIC [9]: 0.75 µg/mL (≈ 1.96 µM)
- MIC [10]: 0.38 µg/mL (≈ 0.991 µM)

SMILES: CO/N=C(\C(=O)N[C@@H]1C(=O)N2C(C(=O)O)=C(COC(N)=O)CS[C@H]12)c1ccco1 [CEFUROXIME]
- MIC [11]: 32 µg/mL (≈ 75.4 µM)
- MIC [12]: > 1020 µg/mL
- MIC [13]: 32 µg/mL (≈ 75.4 µM)
- Activity [14]: 6 U/mg
- Activity [15]: 12 U/mg
- MIC [16]: > 1020 µg/mL
- Activity [17]: 18 U/mg
- Activity [18]: 1740 U/mg
- Activity (nmol/min/OD450) [19]: 4
- Activity (nmol/min/OD450) [20]: 4
- Activity [21]: 1520 U/mg
- MIC [22]: 32 µg/mL (≈ 75.4 µM)
- MIC [23]: 32 µg/mL (≈ 75.4 µM)
- Activity [24]: 5 U/mg
- Activity (nmol/min/OD450) [25]: 6
- Activity (nmol/min/OD450) [26]: 6
- MIC [27]: > 1020 µg/mL
- MIC [28]: 64 µg/mL (≈ 151 µM)
- Activity (nmol/min/OD450) [29]: 0
- Activity [30]: 6 U/mg
- MIC [31]: 32 µg/mL (≈ 75.4 µM)
- Activity (nmol/min/OD450) [32]: 39
- Activity (nmol/min/OD450) [33]: 6
- Activity [34]: 1620 U/mg
- Activity [35]: 5 U/mg
- Activity (nmol/min/OD450) [36]: 45
- Activity (nmol/min/OD450) [37]: 50
- Activity (nmol/min/OD450) [38]: 5
- Activity (nmol/min/OD450) [39]: 41
- Activity [40]: 3 U/mg
- Activity [41]: 1450 U/mg
- Activity (nmol/min/OD450) [42]: 5
- Activity [43]: 882 U/mg
- Activity (nmol/min/OD450) [44]: 5
- MIC [45]: 32 µg/mL (≈ 75.4 µM)
- Activity (nmol/min/OD450) [46]: 4
- Activity (nmol/min/OD450) [47]: 8
